System: MS2 coat protein
Experiment: apparent Kd, MS2 coat protein; higher = weaker binding; RNA-MaP array; FMN 200 µM where present
Procedure, shortened: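 Stalled E. coli RNA polymerase produced the designs on Illumina sequencing-chip clusters. SNAP-549-labelled MS2 coat protein was added from 0.7 or 1.5 nM, doubling to 3 µM, without and then with constant ligand, in 100 mM Tris-HCl pH 7.5, 80 mM KCl, 4 mM MgCl2, BSA, DTT, yeast tRNA and Tween-20. The apparent Kd is the median of filtered per-cluster fits of green signal normalised to red-channel RNA signal and control-cluster median Fmax.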

[1] = designed as: ON switch for flavin mononucleotide, no ligand
[2] = ligand present: flavin mononucleotide, designed as: ON switch for flavin mononucleotide
[3] = designed as: OFF switch for flavin mononucleotide, no ligand
[4] = ligand present: flavin mononucleotide, designed as: OFF switch for flavin mononucleotide

Sequence | apparent Kd [1] [nM] | apparent Kd [2] [nM] | apparent Kd [3] [nM] | apparent Kd [4] [nM]
AAAAAAAAAACUCAGGAUAUAGAUAAUUGAACAUGAGGAUCACCCAUGUAGUGAAAAAAAAAAAAUUAGAAGGGAGGAAAAAAAAA | 67.8 | 58.8 | – | –
UUCCUACAUGAGGAUCACCCAUGUCAGGAUAUCUCCUCGUCGCCAAUGGGCGACGAAUAGAGAAGGGACAGGAA | – | – | 15 | 16.7
UAGUAUAAGGGCAUUAAACAUGAGGAUCACCCAUGUACAAUAGAGGAUAUGCAUUUCGGUUUAGAGUAGAAGGUUAGAGAAUAU | – | – | 31.3 | 38.1
UUGCGGUCAGGAUAUGCAUGGCGGGACUUGCGUCGUGGCGUGGAGAAGGGACAUGAGGAUCACCCAUGUGGAGC | – | – | 54.5 | 59.9
GGGUACAUCGGAGGAUAUCAUCUAAAUACAUGAGGAUCACCCAUGUCGAUGGAGACAUCGGAGAUUGAGAAGGCCGAUGUACCG | 5.06 | 5.23 | – | –
GCCAUUGCAUGAGGAUAUGCUCCCGUUUCGGGAGCAGAAGGCAUGUCAUAAGACAUGAGGAUCACCCAUGUAUUUAAGAUGGCA | 273 | 11.5 | – | –
CCUAAGCGAAUCAAGAUGGAUAGAACAUGAGGAUCACCCAUGUAGGAUAUGCUACACAAAGUGUAGCAGAAGGACAAGCUUAGG | – | – | 25.9 | 40.5
AAAAGACAUGAGGAUCACCCAUGUCAAAACAUAGGAGGAUAUGUCUUGAAAAAAGACUUGACAGAAGGCCUUUGUC | 17.9 | 15.8 | – | –
CUAAAUCAUGUAGGAUAUGCAUGGCGAAGCUACGCAGAAGGACAUGAGGAUCACCCAUGUCUCUCCGUCUGCGAACAGACGGAG | – | – | 19.6 | 104
CGUAUGUCAGGAUAUGCGUAUGCCACCCAGGACGGGCGGCAGCAGAAGGGACAUGAGGAUCACCCAUGUUCGGG | – | – | 75 | 68.4
AAGAAGUGAGGAUAUGCUGCUCGUCACGAAAGUGAUGAGUAGCAGAAGGCACAUGAGGAUCACCCAUGUAAAGA | – | – | 36.9 | 55.4
UAAAUGUGAGGAUAUUCGAUUAACUCGGAGACGAGUUGAUCGGAGAAGGCACAUGAGGAUCACCCAUGUUCCUU | – | – | 24.8 | 232
CCCACGAAAGUCGAACGAUGUAGCAGAAGGACAAUAACAUGACAUGAGGAUCACCCAUGUGCCAUGUAGGAUAUGCUACAUGGG | – | – | 8.24 | 7.14
UUGAGGUGCAAGAAGGGUCACAUGAGGAUCACCCAUGUCAUGUGAAGUCUCGAGAUUUUAUAUGGAUAGGAUAUUGCACCGAAC | 197 | 98.2 | – | –
CCAUAAAAGAUCCAAAUUUACAACAUGAGGAUCACCCAUGUGCAGGAUAUCGUGAAAGUAAAAUACGAGAAGGGCAAGAACUGC | – | – | 300 | 362
UUUGUUGUUGUGAGGAUAUCGUUGAUUUUUUGAAACGAGAAGGCACAUGAGGAUCACCCAUGUUUGUUGUUGGU | – | – | 66.2 | 248
CGUCCGUGGGUAGUGAUCGUACAUGAGGAUCACCCAUGUGAGAAGGAUAUGCAUGCACGUGGACAGCAGAAGGUCUCACAACAA | – | – | 238 | 101
AUUGUAUAGGAAGGAUAUAGAAUAUUAUUUUAACAUGAGGAUCACCCAUGUAACCUUAUGUGUAGCUAGAAGGUCCAUUUGUUA | – | – | 248 | 302
AUGCUUCUCUCAGGAUAUUACAACAUGAGGAUCACCCAUGUACAUGACAUGACGAUCACGCAUGUUAAGAAGGGAGAGAAGCAU | – | – | 718 | 583
GGAUGACAAAGUCAUCCUUAACGAACAUGAGGAUCACCCAUGUAGGAUAUGGUACUCAAAGAGUACCAGAAGGACAUGUGCCUU | – | – | 34.3 | 203
UUAUUUAUACAAGGAUAUCUAUUGUUAAUUCGACUUACAUGAGGAUCACCCAUGUUUUUAUGUUUAGAGAAGGUGUAAUUUCUG | 25.8 | 26.4 | – | –
CUGAGCAAUGUAGGAUAUCGACUGGAAUACAGUCGAGAAGGACAUGAGGAUCACCCAUGUAAAUGAGUGAAUAAUAAAGCUCAG | – | – | 735 | 345
GUAGCACAUGAAAAUAUAACAUGAGGAUCACCCAUGUGUUAUGAGGAUAUGGAUGUGAAGUUAAUCCAGAAGGCAUUAUGCUAC | 21.5 | 11.7 | – | –
UUUUAACAUGAGGAUCACCCAUGUGAGGAUAUCGAAAUUUAUAUUAAUAUUUUUAAUACGAGAAGGCACAUUUU | – | – | 47.2 | 73.6
UUGGUGUACGUAGGAUAUGUAGGAUAUUCCUACAUGAGGAUCACCCAUGUUUACAUGGAAGAAGGACAGAAGGACGUGCACCAU | 1280 | 15.2 | – | –
UGGUCGCGAGGAUAUACAUGAGGAUCACCCAUGUUUGAGCGCCAUCCGUUCGGCUCGUGUAGAAGGUGCACACA | – | – | 21.9 | 19.9
GUCCAACAUGAGGAUCACCCAUGUCAGGAUAUACCGGGCGAAAGAAAGGCCCAUAAGGGUAGAAGGGACGGUGU | – | – | 15.8 | 21

Source: the EternaBench riboswitch data
